This passage reports inhibition and IC50 results from ChEMBL document CHEMBL4368933, “Structure-activity relationship of leucyladenylate sulfamate analogues as leucyl-tRNA synthetase (LRS)-targeting inhibitors of Mammalian target of rapamycin complex 1 (mTORC1)” (Bioorg Med Chem, 2019).

SMILES strings stand for the structures. Activity calls are given as the source filed them. No cut-off for these calls is given here.

Assay [1] addresses Leucine--tRNA ligase, cytoplasmic (Homo sapiens) (UniProt Q9P2J5). Briefly: Inhibition of Leucyl-tRNA synthetase-mediated mTORC1 signaling activation in human HEK293 cells assessed as reduction in leucine-induced S6K phosphorylation at 200 uM preincubated for 50 mins followed by leucine-stimulation and measured after 10 mins by Western blot analysis. Type of assay: cell-based. In outline: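 HEK293 cells pretreated with test agent at a fixed 200 µM, alongside rapamycin (100 nM) and leucinol (800 µM) as references. mTORC1 then activated by adding leucine for 10 min. S6K phosphorylation read by Western blot.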
(In western blotting, separated proteins are transferred to a membrane and probed.)

The next assay concerns A549. Description: Antiproliferative activity against human A549 cells after 72 hrs by SRB assay. It is filed as functional, cell-based. To be noted: A549, 72 h. In outline:
(§1)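 Colorimetric growth assay with IC50 values derived; etoposide as positive control. Cell lines: A549 (lung cancer), HCT116 (colon cancer), MDA-MB-231 (breast cancer), SK-Hep-1 (liver cancer), SNU638 (stomach cancer), MRC5 (normal lung […]).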
A general note: The SRB assay estimates cell density from bound dye.

The test system of a further assay is HCT-116. Briefly: Antiproliferative activity against human HCT116 cells after 72 hrs by SRB assay. Type of assay: functional, cell-based. Particulars: HCT-116, 72 h. In outline:
as §1

The subject of another assay is MDA-MB-231. Briefly: Antiproliferative activity against human MDA-MB-231 cells after 72 hrs by SRB assay. Type of assay: functional, cell-based. Particulars: MDA-MB-231, 72 h. In outline:
as §1

In a further assay the test system is SK-HEP1. Briefly: Antiproliferative activity against human SKHEP1 cells after 72 hrs by SRB assay. Type of assay: functional, cell-based. To be noted: SK-HEP1, 72 h. In outline: as §1
Another assay deals with SNU-638. Description: Antiproliferative activity against human SNU638 cells after 72 hrs by SRB assay. Type of assay: functional, cell-based. Particulars: SNU-638, 72 h. In outline: as §1
The next assay relates to MRC5. Briefly: Antiproliferative activity against human MRC5 cells after 72 hrs by SRB assay. It is filed as cell-based. Particulars: MRC5, 72 h. In outline:
as §1

A further assay concerns the target mTORC2 (Homo sapiens) (UniProt P42345+Q6R327+Q9BVC4+Q9BPZ7). Briefly: Inhibition of mTORC2 signaling in human HEK293 cells assessed as reduction in leucine-induced AKT phosphorylation at 200 uM preincubated for 50 mins followed by leucine-stimulation and measured after 10 mins by Western blot analysis. It is filed as cell-based.

Sequence of Leucine--tRNA ligase, cytoplasmic (Homo sapiens) (Q9P2J5 whole entry, looked up): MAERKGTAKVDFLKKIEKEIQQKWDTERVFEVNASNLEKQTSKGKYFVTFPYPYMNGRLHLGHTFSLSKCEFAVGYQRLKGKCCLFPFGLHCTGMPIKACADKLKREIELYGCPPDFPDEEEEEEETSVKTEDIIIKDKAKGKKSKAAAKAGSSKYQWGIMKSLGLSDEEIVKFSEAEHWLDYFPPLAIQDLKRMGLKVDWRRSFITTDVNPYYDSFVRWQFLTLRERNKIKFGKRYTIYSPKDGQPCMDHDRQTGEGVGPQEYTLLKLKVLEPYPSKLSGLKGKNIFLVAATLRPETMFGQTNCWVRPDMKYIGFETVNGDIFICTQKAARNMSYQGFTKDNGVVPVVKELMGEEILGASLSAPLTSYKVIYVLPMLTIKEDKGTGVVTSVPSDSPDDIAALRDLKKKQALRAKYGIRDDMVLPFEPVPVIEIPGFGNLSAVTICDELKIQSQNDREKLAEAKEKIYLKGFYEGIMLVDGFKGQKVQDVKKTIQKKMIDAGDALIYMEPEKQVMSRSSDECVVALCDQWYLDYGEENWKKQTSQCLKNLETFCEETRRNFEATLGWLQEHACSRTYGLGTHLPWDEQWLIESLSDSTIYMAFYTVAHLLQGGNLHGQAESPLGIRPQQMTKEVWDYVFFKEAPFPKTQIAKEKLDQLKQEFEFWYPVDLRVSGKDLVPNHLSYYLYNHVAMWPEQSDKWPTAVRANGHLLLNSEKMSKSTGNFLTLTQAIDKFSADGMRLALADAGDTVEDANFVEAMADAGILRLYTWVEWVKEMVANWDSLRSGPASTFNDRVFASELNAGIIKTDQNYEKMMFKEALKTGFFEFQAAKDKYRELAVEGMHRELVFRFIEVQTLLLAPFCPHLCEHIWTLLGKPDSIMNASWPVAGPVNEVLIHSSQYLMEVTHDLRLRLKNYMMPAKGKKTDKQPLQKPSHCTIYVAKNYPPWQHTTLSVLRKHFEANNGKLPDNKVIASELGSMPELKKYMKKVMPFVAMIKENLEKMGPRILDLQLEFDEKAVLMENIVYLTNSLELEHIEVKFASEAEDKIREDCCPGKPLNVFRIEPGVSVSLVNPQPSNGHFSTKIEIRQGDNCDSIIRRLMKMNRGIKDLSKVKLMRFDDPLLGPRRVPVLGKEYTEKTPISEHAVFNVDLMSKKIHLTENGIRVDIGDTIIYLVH

As for `CC(C)C[C@H](N)C(=O)NS(=O)(=O)OC[C@H]1O[C@@H](n2cnc3c(N)ncnc32)[C@H](O)[C@@H]1N`, the inhibition entry in assay [1] was “inactive”. As usually defined, the IC50 is the midpoint of a concentration-inhibition curve. Lower therefore signals greater potency in that assay. For the compound `CC(C)[C@@H](O)[C@H](O)C(=O)NS(=O)(=O)OC[C@H]1O[C@@H](n2cnc3c(=O)[nH]cnc32)[C@H](O)[C@@H]1O`, the inhibition result in assay [1] is “Active”. Further, the IC50 in the assay with A549, in the assay on HCT-116, with MDA-MB-231, with SK-HEP1, in the assay on SNU-638 and with MRC5 was > 20 µM throughout. `CC(C)C[C@H](Cl)C(=O)NS(=O)(=O)OC[C@H]1O[C@@H](n2cnc3c(N)ncnc32)[C@H](O)[C@@H]1O`: in assay [1], the inhibition entry was “inactive”. As to `CC(C)C[C@H](O)C(=O)NS(=O)(=O)OC[C@@H]1C[C@@H](O)[C@H](n2cnc3c(N)ncnc32)O1`, the inhibition result in assay [1] is “inactive”. Besides, the inhibition result on mTORC2 (Homo sapiens) is “Active”. Consider `CO[C@H](C(=O)NS(=O)(=O)OC[C@H]1O[C@@H](n2cnc3c(N)nc(Cl)nc32)[C@H](O)[C@@H]1O)[C@H](OC)C(C)C`, for which, in assay [1], the inhibition result was “Active”. The IC50 in the assay with A549, in the assay with HCT-116, in the assay with MDA-MB-231, in the assay on SK-HEP1, with SNU-638 and with MRC5 was > 20 µM in each case.

With `CC(C)C[C@H](S)C(=O)NS(=O)(=O)OC[C@H]1O[C@@H](n2cnc3c(N)ncnc32)[C@H](O)[C@@H]1O`, the inhibition result in assay [1] is “Active”. Still for that read-out and setting: to `CC(C)C[C@H](O)C(=O)NS(=O)(=O)OC[C@H]1O[C@@H](n2cnc3c(N)ncnc32)[C@@H](O)[C@@H]1O` belongs “Active”; to `CO[C@H](C(=O)NS(=O)(=O)OC[C@H]1O[C@@H](n2cnc3c(N)ncnc32)[C@H](O)[C@@H]1O)[C@H](OC)C(C)C`, “inactive”; to `Nc1ncnc2c1ncn2[C@@H]1O[C@H](COS(=O)(=O)NC(=O)[C@@H](O)[C@H](O)C2CC2)[C@@H](O)[C@H]1O`, “inactive”. On to `CO[C@H](C(=O)NS(=O)(=O)OC[C@H]1O[C@@H](n2cnc3c(N)ncnc32)C[C@@H]1O)[C@H](OC)C(C)C`, for which the inhibition entry in assay [1] was “inactive”. Same read-out and setting: to `Nc1ncnc2c1ncn2[C@@H]1O[C@H](COS(=O)(=O)NC(=O)c2cc(C3CC3)n[nH]2)[C@@H](O)[C@H]1O` belongs “inactive”.

For `CC(C)[C@@H](O)[C@H](O)C(=O)NS(=O)(=O)OC[C@H]1O[C@@H](n2cnc3c(N)ncnc32)[C@@H]2OC(=O)N[C@@H]21`, the inhibition result in assay [1] was “inactive”. Still for that read-out and setting: to `CNc1ncnc2c1ncn2[C@@H]1O[C@H](COS(=O)(=O)NC(=O)[C@@H](Cl)CC(C)C)[C@@H](O)[C@H]1O` belongs “inactive”; to `CC(C)c1cc(C(=O)NS(=O)(=O)OC[C@H]2O[C@@H](n3cnc4c(N)nc(I)nc43)[C@H](O)[C@@H]2O)n(C)n1`, “Active”; to `CC(C)C[C@H](N)C(=O)NS(=O)(=O)OC[C@H]1O[C@@H](n2cnc3c(N)ncnc32)C[C@@H]1O`, “inactive”.

`CC(C)(C)c1cc(C(=O)NS(=O)(=O)OC[C@H]2O[C@@H](n3cnc4c(N)ncnc43)[C@H](O)[C@@H]2O)[nH]n1`: the inhibition result in assay [1] was “Active”. The same measure, in the same setting: the same measure for `CO[C@H](C(=O)NS(=O)(=O)OC[C@H]1O[C@@H](n2cnc3c(N)nc(Cl)nc32)[C@H](O)[C@@H]1O)[C@H](O)C(C)C`: “inactive”. Same read-out and setting: to `CC(C)C[C@H](O)C(=O)NS(=O)(=O)OC[C@H]1O[C@@H](n2cnc3c(N)nc(I)nc32)[C@H](O)[C@@H]1O` belongs “Active”. The same measure, in the same setting: the same measure for `CC(C)c1cc(C(=O)NS(=O)(=O)OC[C@H]2O[C@@H](n3cnc4c(N)nc(I)nc43)[C@H](O)[C@@H]2O)[nH]n1`: “inactive”; for `CC(C)C[C@@H](O)C(=O)NS(=O)(=O)OC[C@H]1O[C@@H](n2cnc3c(=O)[nH]cnc32)[C@H](O)[C@@H]1O`: “inactive”; for `CC(C)[C@H](O)[C@@H](O)C(=O)NS(=O)(=O)OC[C@H]1O[C@@H](n2cnc3c(N)ncnc32)C[C@@H]1O`: “inactive”. For `CO[C@H](C(=O)NS(=O)(=O)OC[C@H]1O[C@@H](n2cnc3c(N)ncnc32)C[C@@H]1O)[C@H](O)C(C)C`, the inhibition result in assay [1] was “inactive”. Same read-out and setting: the same measure for `O=C(NS(=O)(=O)OC[C@H]1O[C@@H](n2cnc3c(=O)[nH]cnc32)[C@H](O)[C@@H]1O)[C@@H](O)[C@H](O)C1CC1`: “inactive”; for `Nc1ncnc2c1ncn2[C@@H]1O[C@H](COS(=O)(=O)NC(=O)[C@@H](O)[C@H](O)C2CC2)[C@H]2NC(=O)O[C@H]21`: “Active”; for `CC(C)C[C@H](N)CO`: “Active”.

With `CC(C)c1cc(C(=O)NS(=O)(=O)OC[C@H]2O[C@@H](n3cnc4c(N)ncnc43)[C@H](O)[C@@H]2O)[nH]n1`, the inhibition entry in assay [1] was “inactive”. With `CO[C@H](C(=O)NS(=O)(=O)OC[C@H]1O[C@@H](n2cnc3c(N)ncnc32)[C@H](O)[C@@H]1O)[C@H](O)C(C)C`, the inhibition result in assay [1] was “inactive”. The same measure, in the same setting: the same measure for `CC(C)C[C@H](S)C(=O)NS(=O)(=O)OC[C@H]1O[C@@H](n2cnc3c(=O)[nH]cnc32)[C@H](O)[C@@H]1O`: “inactive”; for `CC(C)C[C@@H](O)C(=O)NS(=O)(=O)OC[C@H]1O[C@@H](n2cnc3c(N)ncnc32)[C@H](O)[C@@H]1O`: “Active”; for `CN[C@@H](CC(C)C)C(=O)NS(=O)(=O)OC[C@H]1O[C@@H](n2cnc3c(N)ncnc32)[C@H](O)[C@@H]1O`: “inactive”. Still for that read-out and setting: the same measure for `CC(C)/C=C/C(=O)NS(=O)(=O)OC[C@H]1O[C@@H](n2cnc3c(N)ncnc32)[C@H](O)[C@@H]1O`: “Active”. With `CNc1ncnc2c1ncn2[C@@H]1O[C@H](COS(=O)(=O)NC(=O)[C@H](CC(C)C)OC)[C@@H](O)[C@H]1O`, the inhibition entry in assay [1] is “inactive”. On mTORC2 (Homo sapiens), the inhibition entry was “Active”.

For the compound `CC(C)C[C@H](O)C(=O)NS(=O)(=O)OC[C@H]1O[C@@H](n2cnc3c(N)nc(Cl)nc32)[C@H](O)[C@@H]1O`, the inhibition entry in assay [1] was “inactive”. With `CC(C)C[C@H](O)C(=O)NS(=O)(=O)OC[C@H]1O[C@@H](n2cnc3c(N)ncnc32)C[C@@H]1O`, the inhibition result in assay [1] was “inactive”. Besides, the inhibition entry on mTORC2 (Homo sapiens) is “Active”. With `CC(C)[C@@H](O)[C@H](O)C(=O)NS(=O)(=O)OC[C@H]1O[C@@H](n2cnc3c(N)ncnc32)[C@@H](O)[C@@H]1O`, the inhibition result in assay [1] was “inactive”. Still for that read-out and setting: to `CC(C)c1cc(C(=O)NS(=O)(=O)OC[C@H]2O[C@@H](n3cnc4c(N)ncnc43)[C@H](O)[C@@H]2O)n(C)n1` belongs “Active”. In the case of `COc1cc([C@@H]2c3cc4c(cc3[C@@H](O[C@@H]3O[C@@H]5CO[C@@H](C)O[C@H]5[C@H](O)[C@H]3O)[C@H]3COC(=O)[C@H]23)OCO4)cc(OC)c1O` [ETOPOSIDE], the IC50 with A549 worked out at 0.47 µM; in the assay with HCT-116, 1.22 µM; in the assay with MDA-MB-231 it was 3.38 µM; with SK-HEP1, 0.41 µM; with SNU-638, 0.34 µM; with MRC5, 12.7 µM.
